Screening results deposited in PubChem BioAssay by Broad Institute.
PAX8 inh HTS: PAX8 transcriptional activity inhibition; RMG-I TPO-luciferase reporter, SteadyGlo, 24 h; inhibition, % at 12.6 µM; actives 1.2% (n = 360,000); AID 652154;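 active means mean replicate inhibition at least 60% with every replicate also reaching 60%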;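 further: luciferase light reporting Pax8 driven TPO promoter activity; plate controls were median of neutral control wells for no effect and mitoxantrone controls for full effect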
FN deposition inh: fibronectin deposition inhibition; AH1F fibroblasts, Alexa488-fibronectin deposition fluorescence, overnight; inhibition, % at 12.6 µM; actives 0.086% (n = 350,000); AID 743247;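 active means mean inhibition across replicates of 30% or more, regardless of how many single replicates reach that level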;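 further: positive control wells lacked labelled fibronectin entirely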
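Material: AH1F fibroblasts assembling fluorescent fibronectin matrix; amount: 10000 AH1F cells/well; medium: DMEM, 2% serum; reagent: Alexa488-fibronectin, 24 nM final in well; dosing: single compound dose, delivered by pin transfer; incubation: 1 h adhesion, overnight exposure; detection: fluorescence after three HBSS washes, excitation 485 nm, emission 525 nm; measure: fibronectin deposition inhibition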
RAD54 branch: inhibitors of human RAD54 branch migration. AID 602329. actives 0.14% (n = 360,000). inhibition, % at 10.4 µM. Q92698. RAD54 Holliday junction branch migration, FAM/BHQ fluorescence;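 active means mean normalized replicate activity at least 40 and at least half of replicates scoring 40 or more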;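 further: 0% = median of neutral control wells and 100% = median of positive control wells; inhibitors cause a drop in the FAM fluorescence signal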
Target sequence (Q92698 whole entry, looked up): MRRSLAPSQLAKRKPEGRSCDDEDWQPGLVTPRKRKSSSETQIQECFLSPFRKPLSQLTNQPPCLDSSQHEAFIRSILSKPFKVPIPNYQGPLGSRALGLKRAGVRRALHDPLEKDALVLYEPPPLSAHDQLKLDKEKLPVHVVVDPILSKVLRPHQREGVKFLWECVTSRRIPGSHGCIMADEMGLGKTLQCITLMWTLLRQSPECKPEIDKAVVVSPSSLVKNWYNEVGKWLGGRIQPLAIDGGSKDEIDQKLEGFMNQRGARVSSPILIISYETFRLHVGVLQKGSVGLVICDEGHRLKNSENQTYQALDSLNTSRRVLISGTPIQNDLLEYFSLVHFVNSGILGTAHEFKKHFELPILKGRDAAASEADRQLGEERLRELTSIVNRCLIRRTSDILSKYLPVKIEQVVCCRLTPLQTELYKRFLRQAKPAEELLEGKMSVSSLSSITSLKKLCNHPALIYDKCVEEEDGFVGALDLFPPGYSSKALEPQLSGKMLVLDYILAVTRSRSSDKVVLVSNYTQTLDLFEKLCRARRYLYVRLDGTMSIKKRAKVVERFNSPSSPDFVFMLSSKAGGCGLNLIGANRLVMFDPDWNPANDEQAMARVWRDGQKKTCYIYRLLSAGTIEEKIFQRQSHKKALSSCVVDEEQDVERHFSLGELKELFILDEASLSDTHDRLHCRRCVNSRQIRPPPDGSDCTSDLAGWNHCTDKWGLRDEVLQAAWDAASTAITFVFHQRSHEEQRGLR
RAD52 anneal inh: blocks human RAD52 DNA annealing; AID 651710; inhibition, % at 18.7 µM; P43351; recombinant RAD52 DNA annealing, FRET fluorescence; actives 0.46% (n = 360,000);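 active means every replicate showing at least 50% inhibition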
The depositor's hits bear a star; . = not tested or not shown. Most compounds without a hit are left out; they make up all but 1.3% or so of the library.

SMILES | PAX8 inh HTS | FN deposition inh | RAD54 branch | RAD52 anneal inh
CCCCN(CC)Cc1ccc(CNC(=O)Nc2ccc(Cl)cc2)o1 | -1.7 | 31.2* | . | -0.1
O=C(Nc1ccc(OC(F)F)c(Cl)c1)[C@@H]1CCCN1C(=O)c1cccs1 | 1.7 | -4.9 | . | .
CCOC(=O)CSC1=C(C#N)C(c2ccc(Cl)cc2)CC(=O)N1 (centres undefined) | -7.0 | . | -5.7 | -4.0
Cc1ccc(S(=O)(=O)Nc2ccc3c(c2)C(=O)N([C@@H](C)CO)C[C@@H](C)[C@@H](CN(C)C)OCCCC[C@H](C)O3)cc1 | 86.8* | -6.1 | 1.3 | 0.0
COCCNC(=O)/C(C#N)=C/c1ccc(O)c([N+](=O)[O-])c1 | 9.9 | -0.3 | . | -2.3
Cc1ccc(S(=O)(=O)Nc2ccc3c(c2)C(=O)N([C@H](C)CO)C[C@H](C)[C@@H](CN(C)S(=O)(=O)c2ccc(C)cc2)OCCCC[C@H](C)O3)cc1 | 82.9* | -5.0 | -0.8 | -43.6
N#C/C(=C\c1ccc2c(c1)OCCO2)C(=O)NC1CCCCC1 | 100.1* | 4.1 | . | -0.3
CNC(=O)c1cc(Oc2ccc(NC(=O)Nc3ccc(Cl)c(C(F)(F)F)c3)cc2)ccn1 | 96.4* | 10.8 | -0.4 | -32.6
O=C(Nc1ccccc1Cc1ccccc1)c1ccccc1NS(=O)(=O)c1ccc(Cl)s1 | 71.1* | -11.9 | 0.8 | .
C=C1C(=O)[C@]23C[C@H]1CC[C@H]2[C@]1(C)[C@@H](OC(C)=O)CC[C@@](C)(C(=O)O)[C@H]1C[C@@H]3OC(C)=O | 86.2* | -1.2 | -2.0 | -24.6
Cc1c(NC(=O)COC(=O)c2c3c(nc4ccccc24)CCCC3)c(=O)n(-c2ccccc2)n1C | -4.4 | -7.0 | . | -10.1
C[C@@H]1CN([C@@H](C)CO)C(=O)c2cc(NS(=O)(=O)c3ccc(F)cc3)ccc2O[C@@H](C)CCCCO[C@@H]1CN(C)S(=O)(=O)c1ccc(Cl)cc1 | 46.4 | -11.5 | -7.8 | 9.1
Cc1cccc(Nc2c3c(nc4ccccc24)CCC3)c1 | 25.2 | 13.2 | 10.6 | -3.5
CC(=O)c1cccc(-c2cnc3c(NC=O)cc(-c4ccc(C(=O)N5CCOCC5)cc4)cn23)c1 | 17.9 | 10.8 | 7.3 | -33.8
C[C@@H]1CN([C@@H](C)CO)C(=O)c2cc(NC(=O)c3ccccc3)ccc2O[C@@H](C)CCCCO[C@H]1CN(C)Cc1ccc(C(F)(F)F)cc1 | 88.4* | . | 3.4 | -83.1
O=c1cc2oc3cc(O)c(O)cc3c(-c3ccccc3[N+](=O)[O-])c-2cc1O | 101.9* | 6.5 | -2.2 | -0.1
CCO[C@H]1OC(C(=O)N2CCN(Cc3ccccc3)CC2)=C[C@@H](c2ccc(C(F)(F)F)cc2)[C@@H]1CCCO | 90.1* | -0.7 | 3.0 | -25.5
Cc1ccc(S(=O)(=O)N(C)C[C@@H]2Oc3cc(C#Cc4ccncc4)ccc3S(=O)(=O)N([C@H](C)CO)C[C@H]2C)cc1 | 106.1* | 9.2 | 5.9 | -56.9
O=C(NCc1ccc2c(c1)OCO2)c1cc(-c2cc(Cl)ccc2O)n[nH]1 | -18.8 | -2.0 | -4.3 | -14.1
Cc1ccc(S(=O)(=O)Nc2ccc3c(c2)C(=O)N([C@H](C)CO)C[C@@H](C)[C@H](CN(C)S(=O)(=O)c2ccc(C)cc2)OCCCC[C@H](C)O3)cc1 | 83.8* | 5.9 | -4.1 | -16.9
C=CCn1c(C)cc(C(=O)COC(=O)c2ccc3c(c2)NC(=O)CS3)c1C | 6.1 | . | -9.4 | -19.9
Cc1csc(NC(=O)C(C)Oc2ccc(Br)cc2)n1 (centres undefined) | 105.7* | -0.1 | 7.8 | -16.2
O=c1[nH]nc(Sc2ncnc3sccc23)n1CCc1ccccc1 | 83.0* | 4.2 | 8.9 | .
COc1ccc(C(OC(=O)c2ccco2)C(=O)NC(C)(C)C)cc1OC (centres undefined) | 16.9 | -9.8 | -1.7 | -15.7
Oc1[nH]c2ccc(Br)cc2c1N=NC(=S)N1CCOCC1 | 91.2* | 31.3* | -10.8 | -17.5
SMILES | PAX8 inh HTS | FN deposition inh | RAD54 branch | RAD52 anneal inh
COc1ccc(C(=O)NCCS(=O)(=O)NCCc2ccccc2)cc1 | -102.8 | 2.2 | 13.7 | -6.0
CCN1[C@H](C(=O)OC)[C@@H](CO)[C@@H]2Cn3c(ccc(-c4ccc(F)cc4)c3=O)[C@@H]21 | 11.2 | . | 16.8 | -8.7
O=c1cc(O)c2ccc(O)cc2o1 | . | . | -4.1 | -12.0
C[C@@H]1CN([C@@H](C)CO)S(=O)(=O)c2ccc(C#Cc3ccc(F)cc3)cc2O[C@H]1CN(C)C(=O)CN(C)C | . | 11.9 | 11.7 | 54.9*
C[C@@H]1CN([C@@H](C)CO)C(=O)Cc2cc(N(C)C)ccc2O[C@H]1CN(C)Cc1ccc(C(=O)Nc2ccccc2N)cc1 | 77.4* | -2.2 | -6.6 | 18.9
CCOC(=O)N1CCN(C(=O)CCCN2C(=O)CSc3nc(C)cc(C)c32)CC1 | . | . | 8.5 | .
Cc1noc(C)c1S(=O)(=O)Nc1ccc2c(c1)CC(=O)N([C@@H](C)CO)C[C@H](C)[C@@H](CN(C)S(=O)(=O)c1ccccc1)O2 | -14.1 | . | -0.6 | 7.9
COc1ccc(-c2ccc(C3[C@@H]4CN(S(=O)(=O)c5ccccc5C)C[C@H]3N4)cc2)cc1 (some centres undefined) | -6.8 | -11.5 | . | .
O=S(=O)(c1ccc(F)cc1)N1CCCCN2[C@H](CO)[C@H](c3ccc(C#CC4CCCC4)cc3)[C@H]2C1 | 15.0 | . | -3.4 | 57.8*
C[C@@H]1CCCCO[C@H](CN(C)Cc2ccc(Cl)c(Cl)c2)[C@H](C)CN([C@@H](C)CO)C(=O)c2cc(NC(=O)Nc3ccc(C(F)(F)F)cc3)ccc2O1 | 90.1* | . | -4.7 | -15.1
COc1cccc(NC(=O)CN(Cc2ccccc2)S(C)(=O)=O)c1 | -5.0 | -5.0 | -0.6 | 4.2
CCNC(=O)COn1c(SCC(=O)NCC)nc2ccccc2c1=O | 13.5 | 5.3 | 7.4 | .
CN(C)C(=O)C[C@@H]1CC[C@@H]2[C@H](COC[C@@H](O)CN2CC2CCOCC2)O1 | -6.5 | 3.0 | -1.9 | -1.5
CS(=O)(=O)N1C[C@@H](O)COC[C@H]2O[C@@H](CC(=O)NCc3ccc(-c4ccccc4)cc3)CC[C@@H]21 | -7.8 | 5.8 | 19.3 | 58.7*
COc1ccccc1CNc1nc(NCc2ccccc2F)c2sccc2n1 | . | . | -1.5 | .
COc1ccc(S(=O)(=O)Nc2ccc3c(c2)C(=O)N([C@@H](C)CO)C[C@H](C)[C@H](CN(C)Cc2ccc(C(F)(F)F)cc2)OCCCC[C@H](C)O3)cc1 | 108.2* | -3.9 | -2.2 | 18.6
O=C(Nc1ccccc1Cl)N1[C@@H]2CNC[C@H]1C2c1ccc(-c2ccccc2)cc1 (some centres undefined) | 12.3 | -7.6 | . | -2.1
Cc1onc(-c2ccccc2)c1C(=O)Oc1ccccc1 | -4.3 | -6.2 | -14.5 | -9.1
COc1ccc(S(=O)(=O)N(C)C[C@H]2OCCCC[C@@H](C)Oc3ccc(NS(=O)(=O)c4ccc(Cl)cc4)cc3C(=O)N([C@@H](C)CO)C[C@H]2C)cc1 | 68.8* | 6.1 | . | -71.8
Cc1ccc(S(=O)(=O)N2C[C@@H](O)COC[C@@H]3O[C@@H](CC(=O)NCC4CCCCC4)CC[C@H]32)cc1 | 21.1 | -12.8 | 6.8 | 60.0*
CCOC(=O)C1=C(CNCCc2ccc(Cl)cc2)NC(=O)NC1c1ccc2c(c1)OCO2 (centres undefined) | . | . | -10.0 | .
COc1ccc(-n2nc(C(=O)NCC(=O)Nc3cc(OC)c(OC)c(OC)c3)c3ccccc3c2=O)cc1Cl | 80.9* | 8.7 | -0.3 | -6.0
C[C@@H]1CN([C@H](C)CO)C(=O)c2cc(NC(=O)Nc3ccc(C(F)(F)F)cc3)ccc2O[C@@H](C)CCCCO[C@H]1CN(C)S(=O)(=O)c1ccc(Cl)cc1 | 88.4* | 13.7 | 10.7 | .
COc1ccccc1-c1ccc2c(c1)O[C@H](CN(C)Cc1ccc3c(c1)OCO3)[C@@H](C)CN([C@H](C)CO)S2(=O)=O | 45.9 | . | -3.0 | 3.0
